Results published in ChEMBL document CHEMBL4184148 (Bioorg Med Chem Lett, 2017).

What was measured:
[1] = target: Mast/stem cell growth factor receptor Kit (Homo sapiens) (UniProt P10721); test: Binding affinity to wild-type human partial length autoinhibited KIT (Y545 to D952 residues) expressed in HEK293 cells at 1 uM by Kinomescan method relative to control; assay type: cell-based; set-up: scale not given: the % may be the effect or the level left
[2] = target: Epidermal growth factor receptor (Homo sapiens) (UniProt P00533); test: Binding affinity to human partial length EGFR S752-I759del mutant expressed in Escherichia coli BL21 at 1 uM by Kinomescan method relative to control
[3] = tested on: Serine/threonine-protein kinase B-raf (Homo sapiens), P15056 [V600E]; test: Binding affinity to human partial length BRAF V600E mutant (S429 to E741 residues) expressed in HEK293 cells at 1 uM by Kinomescan method relative to control; assay type: cell-based
[4] = target: Serine/threonine-protein kinase 32C (Homo sapiens) (UniProt Q86UX6); test: Binding affinity to wild-type human partial length YANK3 (M68 to G486 residues) expressed in Escherichia coli BL21 at 1 uM by Kinomescan method relative to control
[5] = tested on: Tyrosine-protein kinase ABL1 (Homo sapiens), P00519 [F317I]; test: Binding affinity to human non-phosphorylated ABL1 F317I mutant (S229 to K512 residues) expressed in HEK293 cells at 1 uM by Kinomescan method relative to control; assay type: cell-based
[6] = target: Serine/threonine-protein kinase MRCK gamma (Homo sapiens) (UniProt Q6DT37); test: Binding affinity to wild-type human partial length DMPK2 (S46 to S408 residues) expressed in Escherichia coli BL21 at 1 uM by Kinomescan method relative to control
[7] = target: AP2-associated protein kinase 1 (Homo sapiens) (UniProt Q2M2I8); test: Binding affinity to human wild-type AAK1 (G25 to L333 residues) expressed in Escherichia coli BL21 at 1 uM by Kinomescan method relative to control
[8] = tested on: Tyrosine-protein kinase ABL1 (Homo sapiens), P00519 [F317L]; test: Binding affinity to human phosphorylated ABL1 F317L mutant (S229 to K512 residues) expressed in HEK293 cells at 1 uM by Kinomescan method relative to control; assay type: cell-based
[9] = target: Serine/threonine-protein kinase TAO1 (Homo sapiens) (UniProt Q7L7X3); test: Binding affinity to wild-type human partial length TAOK1 (M1 to A320 residues) expressed in HEK293 cells at 1 uM by Kinomescan method relative to control; assay type: cell-based
[10] = target: Ribosomal protein S6 kinase beta-1 (Homo sapiens) (UniProt P23443); test: Binding affinity to wild-type human partial length S6K1 (M1 to S421 residues) expressed in HEK293 cells at 1 uM by Kinomescan method relative to control; assay type: cell-based
[11] = target: Homeodomain-interacting protein kinase 2 (Homo sapiens) (UniProt Q9H2X6); test: Binding affinity to wild-type human partial length HIPK2 (M153 to S564 residues) expressed in HEK293 cells at 1 uM by Kinomescan method relative to control; assay type: cell-based
[12] = target: BMP-2-inducible protein kinase (Homo sapiens) (UniProt Q9NSY1); test: Binding affinity to wild-type human partial length BIKE (S34 to N329 residues) expressed in Escherichia coli BL21 at 1 uM by Kinomescan method relative to control
[13] = target: Atypical kinase COQ8B, mitochondrial (Homo sapiens) (UniProt Q96D53); test: Binding affinity to wild-type human full length ADCK4 (M1 to S544 residues) expressed in Escherichia coli BL21 at 1 uM by Kinomescan method relative to control
[14] = target: Serine/threonine-protein kinase SBK1 (Homo sapiens) (UniProt Q52WX2); test: Binding affinity to wild-type human partial length SBK1 (P23 to P348 residues) expressed in HEK293 cells at 1 uM by Kinomescan method relative to control; assay type: cell-based
[15] = target: Beta-adrenergic receptor kinase 1 (Homo sapiens) (UniProt P25098); test: Binding affinity to wild-type human full length GRK2 (M1 to L689 residues) expressed in HEK293 cells at 1 uM by Kinomescan method relative to control; assay type: cell-based
Method in brief: (§1)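 Run as one kinome-wide competition binding panel with each compound at a single fixed concentration. Results were plotted as a kinome-wide selectivity map.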

[16] = target: Mitogen-activated protein kinase kinase kinase 3 (Homo sapiens) (UniProt Q99759); test: Binding affinity to wild-type human partial length MAP3K3 (E320 to Y626 residues) expressed in HEK293 cells at 1 uM by Kinomescan method relative to control; assay type: cell-based
[17] = tested on: Tyrosine-protein kinase ABL1 (Homo sapiens), P00519 [F317I]; test: Binding affinity to human phosphorylated ABL1 F317I mutant (S229 to K512 residues) expressed in HEK293 cells at 1 uM by Kinomescan method relative to control; assay type: cell-based
[18] = target: Tyrosine-protein kinase receptor TYRO3 (Homo sapiens) (UniProt Q06418); test: Binding affinity to wild-type human partial length TYRO3 (S497 to T814 residues) expressed in Escherichia coli BL21 at 1 uM by Kinomescan method relative to control
[19] = target: Protein kinase C eta type (Homo sapiens) (UniProt P24723); test: Binding affinity to wild-type human partial length PRKCH (S324 to P683 residues) expressed in Escherichia coli BL21 at 1 uM by Kinomescan method relative to control
[20] = target: Serine/threonine-protein kinase MRCK beta (Homo sapiens) (UniProt Q9Y5S2); test: Binding affinity to wild-type human partial length MRCKB (L56 to S417 residues) expressed in Escherichia coli BL21 at 1 uM by Kinomescan method relative to control
[21] = tested on: Receptor-type tyrosine-protein kinase FLT3 (Homo sapiens), P36888 [D835Y]; test: Binding affinity to human partial length FLT3 D835Y mutant (Q580 to Y969 residues) expressed in Escherichia coli BL21 at 1 uM by Kinomescan method relative to control
[22] = tested on: Epidermal growth factor receptor (Homo sapiens), P00533 [G719S]; test: Binding affinity to human partial length EGFR G719S mutant (R669 to V1011 residues) expressed in Escherichia coli BL21 at 1 uM by Kinomescan method relative to control
[23] = target: Serine/threonine-protein kinase PLK4 (Homo sapiens, UniProt O00444); test: Inhibition of GST-tagged human PLK4 (1 to 836 residues) by Lanthascreen binding assay
[24] = target: Dual specificity mitogen-activated protein kinase kinase 3 (Homo sapiens) (UniProt P46734); test: Binding affinity to wild-type human full length MEK3 (M1 to S318 residues) expressed in HEK293 cells at 1 uM by Kinomescan method relative to control; assay type: cell-based; method in brief: as §1
[25] = tested on: Mast/stem cell growth factor receptor Kit (Homo sapiens), P10721 [V559D,T670I]; test: Binding affinity to human partial length KIT V559D/T670I double mutant (Y545 to D952 residues) expressed in Escherichia coli BL21 at 1 uM by Kinomescan method relative to control
[26] = target: Dual specificity mitogen-activated protein kinase kinase 1 (Homo sapiens) (UniProt Q02750); test: Binding affinity to wild-type human full length MEK1 (M1 to V393 residues) expressed in HEK293 cells at 1 uM by Kinomescan method relative to control; assay type: cell-based; method in brief: as §1

Chain of Tyrosine-protein kinase ABL1 (Homo sapiens), P00519 [F317I] (P00519 whole entry F317I, the tested form may be a part): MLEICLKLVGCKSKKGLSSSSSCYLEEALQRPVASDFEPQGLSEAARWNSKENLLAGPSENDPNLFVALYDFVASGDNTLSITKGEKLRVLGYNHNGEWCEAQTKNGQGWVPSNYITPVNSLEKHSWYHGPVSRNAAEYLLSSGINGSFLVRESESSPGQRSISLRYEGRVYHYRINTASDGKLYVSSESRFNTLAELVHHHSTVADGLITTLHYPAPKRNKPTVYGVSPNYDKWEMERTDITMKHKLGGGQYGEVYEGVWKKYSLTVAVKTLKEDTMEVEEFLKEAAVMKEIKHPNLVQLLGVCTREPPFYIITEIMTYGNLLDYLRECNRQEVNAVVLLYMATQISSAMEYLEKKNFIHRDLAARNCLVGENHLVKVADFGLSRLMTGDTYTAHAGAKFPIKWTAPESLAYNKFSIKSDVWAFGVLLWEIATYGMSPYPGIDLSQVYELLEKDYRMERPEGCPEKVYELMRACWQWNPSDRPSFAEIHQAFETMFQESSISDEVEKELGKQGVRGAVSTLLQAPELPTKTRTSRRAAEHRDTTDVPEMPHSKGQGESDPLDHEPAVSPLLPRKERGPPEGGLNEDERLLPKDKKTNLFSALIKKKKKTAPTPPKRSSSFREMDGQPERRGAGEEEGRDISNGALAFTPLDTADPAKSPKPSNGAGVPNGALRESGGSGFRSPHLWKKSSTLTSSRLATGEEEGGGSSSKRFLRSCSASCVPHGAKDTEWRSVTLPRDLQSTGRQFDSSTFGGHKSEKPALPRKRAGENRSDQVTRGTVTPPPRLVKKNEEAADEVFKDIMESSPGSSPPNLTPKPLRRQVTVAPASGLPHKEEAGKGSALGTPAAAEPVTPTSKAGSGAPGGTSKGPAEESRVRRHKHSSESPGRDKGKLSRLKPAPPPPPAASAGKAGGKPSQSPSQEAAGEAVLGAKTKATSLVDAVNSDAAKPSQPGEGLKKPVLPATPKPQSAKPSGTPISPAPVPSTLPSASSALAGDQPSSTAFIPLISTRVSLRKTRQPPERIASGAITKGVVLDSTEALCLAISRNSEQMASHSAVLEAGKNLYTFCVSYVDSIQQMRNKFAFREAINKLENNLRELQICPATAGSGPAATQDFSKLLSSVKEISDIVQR
Chain of Mast/stem cell growth factor receptor Kit (Homo sapiens), P10721 [V559D,T670I] (P10721 whole entry V559D/T670I, the tested form may be a part): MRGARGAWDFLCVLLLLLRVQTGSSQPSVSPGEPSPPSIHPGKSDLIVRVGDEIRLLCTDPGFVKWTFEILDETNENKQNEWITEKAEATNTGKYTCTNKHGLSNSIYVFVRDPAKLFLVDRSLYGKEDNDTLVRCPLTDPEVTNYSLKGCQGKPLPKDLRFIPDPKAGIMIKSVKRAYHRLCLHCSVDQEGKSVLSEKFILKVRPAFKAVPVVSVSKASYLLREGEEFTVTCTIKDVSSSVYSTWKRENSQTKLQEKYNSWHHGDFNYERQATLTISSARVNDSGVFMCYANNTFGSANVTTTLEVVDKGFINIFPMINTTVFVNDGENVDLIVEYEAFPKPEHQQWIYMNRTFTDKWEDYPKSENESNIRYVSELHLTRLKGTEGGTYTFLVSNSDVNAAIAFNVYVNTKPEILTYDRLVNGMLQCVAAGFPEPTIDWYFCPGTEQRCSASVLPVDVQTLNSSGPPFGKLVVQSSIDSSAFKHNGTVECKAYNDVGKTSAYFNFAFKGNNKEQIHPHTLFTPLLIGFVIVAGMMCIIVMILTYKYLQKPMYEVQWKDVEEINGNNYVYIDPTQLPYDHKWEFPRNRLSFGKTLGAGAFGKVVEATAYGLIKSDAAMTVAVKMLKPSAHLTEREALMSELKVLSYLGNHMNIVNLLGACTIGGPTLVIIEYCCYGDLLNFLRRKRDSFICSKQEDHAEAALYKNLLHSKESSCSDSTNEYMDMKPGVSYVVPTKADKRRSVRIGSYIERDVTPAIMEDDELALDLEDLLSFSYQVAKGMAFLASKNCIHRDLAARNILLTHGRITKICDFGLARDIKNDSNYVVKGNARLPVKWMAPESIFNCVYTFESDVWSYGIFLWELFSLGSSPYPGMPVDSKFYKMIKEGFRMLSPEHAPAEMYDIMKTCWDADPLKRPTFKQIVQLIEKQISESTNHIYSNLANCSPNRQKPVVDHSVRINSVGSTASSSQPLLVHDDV
Chain of Mast/stem cell growth factor receptor Kit (Homo sapiens) (P10721 whole entry, the tested form may be a part): as the sequence (P10721 whole entry V559D/T670I, the tested form may be a part) above, with D559V, I670T counted along it
Chain of Serine/threonine-protein kinase PLK4 (O00444 whole entry, the tested form may be a part): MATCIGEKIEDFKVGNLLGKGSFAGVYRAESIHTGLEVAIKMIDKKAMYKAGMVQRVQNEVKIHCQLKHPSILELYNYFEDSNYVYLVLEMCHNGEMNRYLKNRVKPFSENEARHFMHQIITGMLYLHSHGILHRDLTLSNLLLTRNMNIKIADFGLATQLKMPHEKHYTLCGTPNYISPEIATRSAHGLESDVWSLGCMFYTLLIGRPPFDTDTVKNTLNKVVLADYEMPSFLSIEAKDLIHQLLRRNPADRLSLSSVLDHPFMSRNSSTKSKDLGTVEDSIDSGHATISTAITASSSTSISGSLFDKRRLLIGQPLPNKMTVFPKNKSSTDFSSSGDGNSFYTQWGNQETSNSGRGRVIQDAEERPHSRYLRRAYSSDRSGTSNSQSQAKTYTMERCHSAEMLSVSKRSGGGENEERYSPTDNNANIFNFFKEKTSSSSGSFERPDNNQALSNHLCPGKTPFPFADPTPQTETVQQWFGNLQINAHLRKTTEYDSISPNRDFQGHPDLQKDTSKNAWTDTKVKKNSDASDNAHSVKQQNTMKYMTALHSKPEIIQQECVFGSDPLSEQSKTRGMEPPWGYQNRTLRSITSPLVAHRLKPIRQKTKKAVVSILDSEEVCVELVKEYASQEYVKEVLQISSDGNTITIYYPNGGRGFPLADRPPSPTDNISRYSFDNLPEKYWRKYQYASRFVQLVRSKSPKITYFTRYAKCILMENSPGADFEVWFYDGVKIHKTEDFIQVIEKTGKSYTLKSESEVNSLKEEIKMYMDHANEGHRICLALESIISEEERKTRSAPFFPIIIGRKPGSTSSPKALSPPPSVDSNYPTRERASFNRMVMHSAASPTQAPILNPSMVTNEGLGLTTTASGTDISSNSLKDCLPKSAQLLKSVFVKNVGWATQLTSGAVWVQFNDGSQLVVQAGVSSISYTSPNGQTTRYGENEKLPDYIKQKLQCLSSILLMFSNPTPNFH
Chain of Serine/threonine-protein kinase B-raf (Homo sapiens), P15056 [V600E] (P15056 whole entry V600E, the tested form may be a part): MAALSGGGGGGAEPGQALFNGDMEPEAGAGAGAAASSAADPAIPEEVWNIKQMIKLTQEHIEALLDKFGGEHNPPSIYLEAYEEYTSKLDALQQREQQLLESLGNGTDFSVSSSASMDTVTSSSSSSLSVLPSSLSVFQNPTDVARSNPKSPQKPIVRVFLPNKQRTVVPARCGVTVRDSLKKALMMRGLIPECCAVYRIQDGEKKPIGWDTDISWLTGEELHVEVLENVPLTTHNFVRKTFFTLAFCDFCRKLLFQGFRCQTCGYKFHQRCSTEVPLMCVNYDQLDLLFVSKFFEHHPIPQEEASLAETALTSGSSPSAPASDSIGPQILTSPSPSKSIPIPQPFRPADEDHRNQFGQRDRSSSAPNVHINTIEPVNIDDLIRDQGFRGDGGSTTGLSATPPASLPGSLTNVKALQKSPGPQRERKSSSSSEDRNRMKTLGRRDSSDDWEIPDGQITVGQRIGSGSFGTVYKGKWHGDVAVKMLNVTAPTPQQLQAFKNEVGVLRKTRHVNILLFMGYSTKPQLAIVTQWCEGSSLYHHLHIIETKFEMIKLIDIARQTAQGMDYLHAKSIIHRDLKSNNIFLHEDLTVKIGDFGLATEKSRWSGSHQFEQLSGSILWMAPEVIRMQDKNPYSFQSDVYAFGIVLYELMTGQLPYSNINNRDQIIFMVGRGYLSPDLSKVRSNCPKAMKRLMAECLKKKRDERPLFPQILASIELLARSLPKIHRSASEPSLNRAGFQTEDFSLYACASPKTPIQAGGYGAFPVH

SMILES: CCC(=O)Nc1ccc(C(=O)Nc2ccc(Nc3ncc4c(n3)N(C)c3ccc(C)cc3C(=O)N4C)cc2)cc1
- Activity [1]: 90%
- Activity [2]: 90%
- Activity [3]: 100%
- Activity [4]: 100%
- Activity [5]: 76%
- Activity [6]: 77%
- Activity [7]: 100%
- Activity [8]: 100%
- Activity [9]: 89%
- Activity [10]: 100%
- Activity [11]: 100%
- Activity [12]: 93%
- Activity [13]: 100%
- Activity [14]: 93%
- Activity [15]: 90%
- Activity [16]: 63%
- Activity [17]: 63%
- Activity [18]: 91%
- Activity [19]: 100%
- Activity [20]: 98%
- Activity [21]: 77%
- Activity [22]: 93%
- IC50 [23]: 82 nM
- Activity [24]: 65%
- Activity [25]: 97%
- Activity [26]: 52%

SMILES: C=CC(=O)Nc1ccc(C(=O)Nc2ccc(Nc3ncc4c(n3)N(C)c3ccc(C)cc3C(=O)N4C)cc2)cc1
- Activity [1]: 96%
- Activity [2]: 96%
- Activity [3]: 94%
- Activity [4]: 100%
- Activity [5]: 77%
- Activity [6]: 100%
- Activity [7]: 99%
- Activity [8]: 92%
- Activity [9]: 92%
- Activity [10]: 91%
- Activity [11]: 94%
- Activity [12]: 85%
- Activity [13]: 100%
- Activity [14]: 100%
- Activity [15]: 100%
- Activity [16]: 86%
- Activity [17]: 100%
- Activity [18]: 92%
- Activity [19]: 100%
- Activity [20]: 96%
- Activity [21]: 83%
- Activity [22]: 100%
- IC50 [23]: 43.5 nM
- Activity [24]: 92%
- Activity [25]: 100%
- Activity [26]: 100%
